According to ChEMBL document CHEMBL3112521, “Design, synthesis and biological evaluation of (E)-2-(2-arylhydrazinyl)quinoxalines, a promising and potent new class of anticancer agents” (Bioorg Med Chem Lett, 2014):

Assays:
HCT-116 [1] = test: Cytotoxicity against human HCT116 cells assessed as growth inhibition at 5 ug/ml by MTT assay; type: functional; details: read-out: GI
Procedure, shortened: (§1)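 Single-concentration MTT screen at 5 µg/mL across SF-295 (glioblastoma), OVCAR-8 (ovary) and HCT-116 (colon) cells. Read-out is percent growth inhibition, reported with sd.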

OVCAR-8 [2] = test: Cytotoxicity against human OVCAR8 cells assessed as growth inhibition at 5 ug/ml by MTT assay; type: functional; details: read-out: GI; procedure, shortened: as §1
SF-295 [3] = test: Cytotoxicity against human SF295 cells assessed as growth inhibition at 5 ug/ml by MTT assay; type: functional; details: read-out: GI; procedure, shortened: as §1
SF-295 [4] = test: Cytotoxicity against human SF295 cells assessed as growth inhibition by MTT assay; type: functional, cell-based
Procedure, shortened: (§2)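 Dose-response on HCT-116, OVCAR-8, HL-60 (leukemia) and SF-295 cells, with doxorubicin as positive control. IC50 is taken as the concentration inducing 50% inhibition of cell growth. Data come from three independent experiments, each run in triplicate.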

HCT-116 [5] = test: Cytotoxicity against human HCT116 cells assessed as growth inhibition by MTT assay; type: functional, cell-based; procedure, shortened: as §2
HL-60 = test: Cytotoxicity against human HL60 cells assessed as growth inhibition by MTT assay; type: functional, cell-based; procedure, shortened: as §2
OVCAR-8 [6] = test: Cytotoxicity against human OVCAR8 cells assessed as growth inhibition by MTT assay; type: functional, cell-based; procedure, shortened: as §2

Row | Compound | inhibition of growth at 5 µg/mL (HCT-116 [1]) | inhibition of growth at 5 µg/mL (OVCAR-8 [2]) | inhibition of growth at 5 µg/mL (SF-295 [3]) | IC50 (SF-295 [4]) | IC50 (HCT-116 [5]) | IC50 (HL-60) | IC50 (OVCAR-8 [6])
1 | Brc1ccccc1/C=N/Nc1cnc2ccccc2n1 | 23.6% | 18% | 35.2% | – | – | – | –
2 | Brc1cccc(/C=N/Nc2cnc3ccccc3n2)c1 | 0% | 0% | 14.2% | – | – | – | –
3 | Brc1ccc(/C=N/Nc2cnc3ccccc3n2)cc1 | 23.2% | 18.2% | 33.5% | – | – | – | –
4 | O=[N+]([O-])c1ccccc1/C=N/Nc1cnc2ccccc2n1 | 23% | 21.8% | 21.9% | – | – | – | –
5 | O=[N+]([O-])c1cccc(/C=N/Nc2cnc3ccccc3n2)c1 | 21% | 16.9% | 23.4% | – | – | – | –
6 | O=[N+]([O-])c1ccc(/C=N/Nc2cnc3ccccc3n2)cc1 | 18.6% | 40.6% | 27% | – | – | – | –
7 | Cc1ccccc1/C=N/Nc1cnc2ccccc2n1 | 28.7% | 17.8% | 46.4% | – | – | – | –
8 | Cc1cccc(/C=N/Nc2cnc3ccccc3n2)c1 | 33.4% | 39.9% | 39.8% | – | – | – | –
9 | Cc1ccc(/C=N/Nc2cnc3ccccc3n2)cc1 | 19.6% | 29% | 18.1% | – | – | – | –
10 | N#Cc1cccc(/C=N/Nc2cnc3ccccc3n2)c1 | 30.7% | 11.5% | 44.5% | – | – | – | –
11 | N#Cc1ccc(/C=N/Nc2cnc3ccccc3n2)cc1 | 31.6% | 50.9% | 16% | – | – | – | –
12 | Oc1cccc(/C=N/Nc2cnc3ccccc3n2)c1 | 29.6% | 51.5% | 27.5% | – | – | – | –
13 | Oc1ccc(/C=N/Nc2cnc3ccccc3n2)cc1 | 20.2% | 67.3% | 39.4% | – | – | – | –
14 | Oc1cccc(/C=N/Nc2cnc3ccccc3n2)c1O | 84% | 97.9% | 81.2% | 1260 nM | 1760 nM | 316 nM | 1060 nM
15 | Oc1ccc(/C=N/Nc2cnc3ccccc3n2)c(O)c1 | 85.1% | 84.2% | 85.3% | – | – | – | –
16 | Oc1ccc(O)c(/C=N/Nc2cnc3ccccc3n2)c1 | 89.2% | 60.5% | 50.7% | – | – | – | –
17 | Oc1ccc(/C=N/Nc2cnc3ccccc3n2)cc1O | 69.4% | 46.3% | 47.6% | – | – | – | –
18 | Oc1cc(/C=N/Nc2cnc3ccccc3n2)cc(O)c1O | 14.9% | 12.8% | 37.8% | – | – | – | –
19 | COc1ccccc1/C=N/Nc1cnc2ccccc2n1 | 4.45% | 21% | 21.8% | – | – | – | –
20 | COc1cccc(/C=N/Nc2cnc3ccccc3n2)c1 | 14.5% | 41.6% | 35.8% | – | – | – | –
21 | COc1ccc(/C=N/Nc2cnc3ccccc3n2)cc1 | -43.6% | 14.4% | 0.52% | – | – | – | –
22 | COc1cccc(/C=N/Nc2cnc3ccccc3n2)c1OC | 0% | 0% | 22.2% | – | – | – | –
23 | COc1ccc(/C=N/Nc2cnc3ccccc3n2)c(OC)c1 | 12.8% | 7.19% | 46.9% | – | – | – | –

Row | Compound | inhibition of growth at 5 µg/mL (HCT-116 [1]) | inhibition of growth at 5 µg/mL (OVCAR-8 [2]) | inhibition of growth at 5 µg/mL (SF-295 [3]) | IC50 (SF-295 [4]) | IC50 (HCT-116 [5]) | IC50 (HL-60) | IC50 (OVCAR-8 [6])
24 | COc1ccc(OC)c(/C=N/Nc2cnc3ccccc3n2)c1 | 0% | 18.5% | 44.6% | – | – | – | –
25 | COc1cccc(OC)c1/C=N/Nc1cnc2ccccc2n1 | 19.4% | 25.1% | 44.7% | – | – | – | –
26 | COc1ccc(/C=N/Nc2cnc3ccccc3n2)cc1OC | 22.3% | 17.6% | 16.5% | – | – | – | –
27 | COc1cc(/C=N/Nc2cnc3ccccc3n2)cc(OC)c1OC | 20.7% | 38.8% | 60.1% | – | – | – | –
28 | CCOc1cccc(/C=N/Nc2cnc3ccccc3n2)c1 | 1.29% | 41.2% | 7.19% | – | – | – | –
29 | CCOc1ccc(/C=N/Nc2cnc3ccccc3n2)cc1 | 17.6% | 50.3% | 12.3% | – | – | – | –
30 | Cc1ccc(/C=N/Nc2cnc3ccccc3n2)c(O)c1 | 17.4% | 31.5% | 59.9% | – | – | – | –
31 | Cc1ccc(O)c(/C=N/Nc2cnc3ccccc3n2)c1 | 13.7% | 25.4% | 38.4% | – | – | – | –
32 | COc1ccc(/C=N/Nc2cnc3ccccc3n2)c(O)c1 | 83.1% | 80.9% | 66.4% | 15700 nM | 14200 nM | 4190 nM | 7550 nM
33 | O=[N+]([O-])c1ccc(O)c(/C=N/Nc2cnc3ccccc3n2)c1 | 92.1% | 95.6% | 78.5% | 2110 nM | 4320 nM | 1750 nM | 2840 nM
34 | O=[N+]([O-])c1cc(/C=N/Nc2cnc3ccccc3n2)ccc1Cl | 20.6% | 9% | 36.8% | – | – | – | –
35 | Oc1ccc(/C=N/Nc2cnc3ccccc3n2)cc1Cl | 16.2% | 28.8% | 46.6% | – | – | – | –
36 | COc1ccc(/C=N/Nc2cnc3ccccc3n2)c(Cl)c1O | 24.5% | 13.8% | 32.4% | – | – | – | –
37 | C(=N\Nc1cnc2ccccc2n1)/c1ccccc1 | 18.4% | 34.5% | 3.37% | – | – | – | –
38 | Fc1ccccc1/C=N/Nc1cnc2ccccc2n1 | 7.01% | 0% | 12.8% | – | – | – | –
39 | Fc1cccc(/C=N/Nc2cnc3ccccc3n2)c1 | 10.8% | 5.59% | 8.36% | – | – | – | –
40 | Clc1ccccc1/C=N/Nc1cnc2ccccc2n1 | 12.1% | 9.09% | 31.9% | – | – | – | –
41 | Clc1cccc(/C=N/Nc2cnc3ccccc3n2)c1 | 0% | 0% | 33.2% | – | – | – | –
42 | Clc1ccc(/C=N/Nc2cnc3ccccc3n2)cc1 | 10.2% | 41.7% | 44.5% | – | – | – | –
43 | Clc1cccc(Cl)c1/C=N/Nc1cnc2ccccc2n1 | 71.2% | 53.5% | 52% | – | – | – | –
44 | Clc1ccc(/C=N/Nc2cnc3ccccc3n2)c(Cl)c1 | 16.5% | 4.9% | 28.5% | – | – | – | –
45 | Clc1ccc(/C=N/Nc2cnc3ccccc3n2)cc1Cl | 0.5% | 0% | 37.8% | – | – | – | –
46 | COc1cccc2c1C(=O)c1c(O)c3c(c(O)c1C2=O)C[C@@](O)(C(=O)CO)C[C@@H]3O[C@H]1C[C@H](N)[C@H](O)[C@H](C)O1 [DOXORUBICIN] | – | – | – | – | 230 nM | – | 488 nM
